Tests used:
[1] = melting temperature; fluorescence melt of hairpins on a sequencing array, two-state fit, raised by 9.35 °C to match UV melts; conditions: sodium 0.088 M
Procedure, shortened: (§1)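 Library hairpins on a sequenced MiSeq flow cell carried annealed Cy3 and quencher oligos, and their Cy3 fluorescence was imaged in 50 mM Na-HEPES pH 8.0 with 25 mM NaCl, in 2.5 °C steps up to 60 °C. Signals were normalised to Cy3 before quenching and to control constructs. Melting temperature and folding enthalpy were obtained from bootstrapped two-state fits, combined by inverse-variance weighting across four replicates, and the fitted temperatures were then raised by 9.35 °C to match UV melts.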

[2] = folding enthalpy; higher = less favourable; fluorescence melt of hairpins on a sequencing array, two-state fit; conditions: sodium 0.088 M
Procedure, shortened: as §1

| Sequence | Tm [1] | folding enthalpy [2] |
| --- | --- | --- |
| GTGCTCGGAAACGGGCAC ((((.((....)).)))) | 61.4 °C | -47 kcal/mol |
| GGTAAGCGAAAGCTGACC (((.(((....))).))) | 58.4 °C | -26.2 kcal/mol |
| GAATGACGAAAGTCTTTC (((.(((....))).))) | 44.6 °C | -25.6 kcal/mol |
| GACGACCGAAAGGTTGTC (((.(((....))).))) | 63.4 °C | -42.3 kcal/mol |
| GCGTCCGAAAGGAAGCGC ((((((....)))..))) | 67.4 °C | -29.7 kcal/mol |
| GCAAATCGAAAGATTGC (((.(((....)))))) | 48.9 °C | -24 kcal/mol |
| GCGTTCGGAAACGAATGC ((.((((....)))).)) | 58.7 °C | -42.1 kcal/mol |
| GGCGCGACGAAAGTCGCC (((..(((....)))))) | 51.9 °C | -5.55 kcal/mol |
| GTGCGCGAAAGCGGCCAC ((((((....)))..))) | 45.9 °C | -11.5 kcal/mol |
| GATCCAATACTGGATC ((((((....)))))) | 48.6 °C | -40 kcal/mol |
| GCGAGGCGAAAGCCCGGC ((..(((....)))..)) | 63.8 °C | -10.5 kcal/mol |
| GGCAGTGGAAACACCGCC (((.(((....))).))) | 50.6 °C | -27.1 kcal/mol |
| GCTGCGCGAAAGCGCCGC ((.((((....)))).)) | 63.1 °C | -15.3 kcal/mol |
| GCATTTGGAAACAAATGC (((((((....))))))) | 60 °C | -46.7 kcal/mol |
| GCCCCAGGAAACCGGGGC (((((.(....).))))) | 59.3 °C | -41.2 kcal/mol |
| GGCGACGAAAGTCCAGCC ((((((....)))..))) | 51.1 °C | -27.1 kcal/mol |
| GTGAGGAAACTCAC (((((....))))) | 51.9 °C | -24.5 kcal/mol |
| GCGTGATTACGC ((((....)))) | 52.5 °C | -22.2 kcal/mol |
| GTGTCGGGAAACCGATGC (..((((....))))..) | 46 °C | -23.8 kcal/mol |
| GATCCTAGTAGGATC ((((((...)))))) | 52.4 °C | -34.1 kcal/mol |
| GCGAACTGTCGC ((((....)))) | 45.5 °C | -21.4 kcal/mol |
| GTGCCTCGAAAGAGACAC (((.(((....))).))) | 52.6 °C | -42.5 kcal/mol |
| GCAGATCGAAAGATTGC (((.(((....)))))) | 44.1 °C | -23.1 kcal/mol |

| Sequence | Tm [1] | folding enthalpy [2] |
| --- | --- | --- |
| GGGGAAGGAAACTTTCCC (((.(((....))).))) | 48.3 °C | -29 kcal/mol |
| GTACGGCGAAAGCCATAC (((.(((....))).))) | 42.1 °C | -17.7 kcal/mol |
| GACGGCCGAAAGGCAGTC (((.(((....))).))) | 68.8 °C | -26.2 kcal/mol |
| GGGGTTTCGAAAGAACCC (((..(((....)))))) | 50.8 °C | -32.9 kcal/mol |
| GCAGAGCGAAAGCTGCGC ((..(((....)))..)) | 61.3 °C | -21 kcal/mol |
| GAACATGGAAACATGCTC ((.((((....)))).)) | 35.3 °C | -26.5 kcal/mol |
| GCACTTGGAAACAAGTAC (.(((((....))))).) | 37.9 °C | -19.3 kcal/mol |
| GTAAGTGGAAACGCTTAC (((((.(....).))))) | 45.4 °C | -27.6 kcal/mol |
| GCCATGCGAAAGCCTGGC ((((.((....)).)))) | 62.8 °C | -31.2 kcal/mol |
| GCCATCCGAAAGGAGGC (((.(((....)))))) | 57.6 °C | -22.8 kcal/mol |
| GATCAGTCGGCTGATC ((((((....)))))) | 51.5 °C | -46.8 kcal/mol |
| GCTCACGAAAGTGTGAGC ((((((....)))..))) | 55.8 °C | -34 kcal/mol |
| GGGCCCGCGAAAGCGCCC (((..(((....)))))) | 55.8 °C | -15.6 kcal/mol |
| GTTCTCCGAAAGGATAAC (((.(((....))).))) | 41.2 °C | -26.4 kcal/mol |
| GGGTACCGAAAGGTTCCC (((.(((....))).))) | 56.2 °C | -30.3 kcal/mol |
| GATCATGTCTATGATC ((((((....)))))) | 53.1 °C | -38.9 kcal/mol |
| GCTATCCGAAAGGAAGC (((.(((....)))))) | 46 °C | -23.2 kcal/mol |
| GATCTACAGCTAGATC ((((((....)))))) | 35.1 °C | -31.8 kcal/mol |
| GTTTATCGAAAGATGAAC (((.(((....))).))) | 43.6 °C | -31.2 kcal/mol |
| GATGTTGGAAACGACATC (((((.(....).))))) | 47.2 °C | -33.6 kcal/mol |
| GATCCGTTCCCGGATC ((((((....)))))) | 55.7 °C | -43.4 kcal/mol |
| GCTGCCGGAAACGGTAGC (((.(((....))).))) | 64 °C | -39.9 kcal/mol |
| GGAACCCGAAAGGGATCC (((.(((....))).))) | 54.5 °C | -28 kcal/mol |

| Sequence | Tm [1] | folding enthalpy [2] |
| --- | --- | --- |
| GGCTTCGAAAGAACTGCC ((((((....)))..))) | 36.7 °C | -21.5 kcal/mol |
| GAAGATGCGAAAGCATTC (((..(((....)))))) | 29.9 °C | -10.7 kcal/mol |
| GTAACCGAAAGGTTATAC ((((((....)))..))) | 43.7 °C | -13.4 kcal/mol |
| GGTAGCCCGAAAGGGACC (((..(((....)))))) | 33.6 °C | -12.6 kcal/mol |
| GATCTAGGAAACCAGATC (((((.(....).))))) | 34.6 °C | -25.3 kcal/mol |
| GGACAGCGAAAGCTATCC (((.(((....))).))) | 45 °C | -24.7 kcal/mol |
| GGCGTCGGAAACGGCGTC (.((.((....)).)).) | 53.9 °C | -27.7 kcal/mol |
| GGATACGAAAGTAACTCC ((((((....)))..))) | 30.6 °C | -16 kcal/mol |
| GCTGGTCGAAAGACGAGC (((.(((....))).))) | 54.5 °C | -54.3 kcal/mol |
| GTACCACCGAAAGGTTAC (((..(((....)))))) | 21.6 °C | -11.5 kcal/mol |
| GAACGTGGAAACACGTCC (.(((((....))))).) | 41.3 °C | -13.6 kcal/mol |
| GCATTCGAAAGAATCTGC ((((((....)))..))) | 34.5 °C | -21.5 kcal/mol |
| GTCCTCGAAAGAGTCGAC ((((((....)))..))) | 32.3 °C | -12.3 kcal/mol |
| GCCCGAGCGAAAGCTGGC (((..(((....)))))) | 50.9 °C | -16.1 kcal/mol |
| GTAATGGGAAACTATTAC (((((.(....).))))) | 34.5 °C | -28.6 kcal/mol |
| GTCTCGACGAAAGTCGAC (((..(((....)))))) | 35.1 °C | -8.21 kcal/mol |
| GATCCGTATCGGATC ((((((...)))))) | 57.3 °C | -30.3 kcal/mol |
| GAATAACGAAAGTTTTC (((.(((....)))))) | 29.7 °C | -13.7 kcal/mol |
| GCCGGTCCGAAAGGAGGC (((..(((....)))))) | 48 °C | -21.9 kcal/mol |
| GCCTTTGCGAAAGCAGGC (((..(((....)))))) | 50.3 °C | -20.9 kcal/mol |
| GATCAAGCCCTTGATC ((((((....)))))) | 49.4 °C | -49.1 kcal/mol |
| GGGCTTGGAAACAAACCC (((.(((....))).))) | 43.8 °C | -32.8 kcal/mol |
| GTTCCCGAAAGGGTCAAC ((((((....)))..))) | 26.9 °C | -9.41 kcal/mol |

| Sequence | Tm [1] | folding enthalpy [2] |
| --- | --- | --- |
| GATCCCGGAAACGGGACC (.(((((....))))).) | 46.7 °C | -11 kcal/mol |
| GTCAACGAAAGTTCGAC ((((((....))).))) | 38.4 °C | -25.7 kcal/mol |
| GATCGAAGGATCGATC ((((((....)))))) | 51.4 °C | -22.9 kcal/mol |
| GCGGGGCTCCGC ((((....)))) | 67.4 °C | -26.7 kcal/mol |
| GAAGTGGGAAACCACTTC (((((((....))))))) | 59.9 °C | -45.4 kcal/mol |
| GCGTACGAAAGTAGTCGC ((((((....)))..))) | 45.3 °C | -25.1 kcal/mol |
| GTCGTCGGAAACGGCGAC ((((.((....)).)))) | 62.3 °C | -41.9 kcal/mol |
| GCAACGCGAAAGCGTCGC ((.((((....)))).)) | 64.7 °C | -22.2 kcal/mol |
| GCGATAGCTCGC ((((....)))) | 65.8 °C | -9.76 kcal/mol |
| GCGGAGCGAAAGCTCGGC ((.((((....)))).)) | 65.1 °C | -17.8 kcal/mol |
| GCGAGTGGAAACACCCGC (((.(((....))).))) | 51.9 °C | -26.4 kcal/mol |
| GAAGACGGAAACGTCTTC (((((((....))))))) | 64.5 °C | -41.5 kcal/mol |
| GGAGAAACGAAAGTTTCC (((..(((....)))))) | 37.7 °C | -14.1 kcal/mol |
| GATCCCGTAGGGGATC ((((((....)))))) | 62.9 °C | -23.4 kcal/mol |
| GCTTAGCGAAAGCTCAGC (((.(((....))).))) | 49.1 °C | -33.7 kcal/mol |
| GCTCAGCGAAAGCTAAGC (((.(((....))).))) | 46.7 °C | -40.3 kcal/mol |
| GATCGATCTGTCGATC ((((((....)))))) | 53.1 °C | -45.2 kcal/mol |
| GTTATTCGAAAGAAGAAC (((.(((....))).))) | 42.7 °C | -28.3 kcal/mol |
| CTCAAGAAATTGAG (((((....))))) | 33.8 °C | -12.8 kcal/mol |
| GGTGCCGAAAGGCTAACC ((((((....)))..))) | 50.7 °C | -15.3 kcal/mol |
| GCGGGAGGAAACCCCCGC (((((.(....).))))) | 60.2 °C | -37.9 kcal/mol |
| GCGCCACGAAAGTGACGC (((.(((....))).))) | 66 °C | -38.4 kcal/mol |
| GATCGCGGGGGCGATC ((((((....)))))) | 69.3 °C | -27.7 kcal/mol |

Source: the array DNA melting data of Ke et al. (doi:10.1101/2024.01.08.574731)
